Inhibition data for 58 compounds are collected here from PubChem BioAssay AID720508 (The Scripps Research Institute Molecular Screening Center, 2013).

Out of some 370,000 compounds screened, about 500 (0.14%) were called active. What follows is part of a selection rich in actives, with near analogues and random picks from the rest. A number with no mark means an inactive call.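 The calls were made as follows: active = inhibition above the mean of compounds falling within the control limits plus 3 SD of them (cut at about 14% in these data); inactive = the rest.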

Chain of Fibrinogen beta chain (Homo sapiens) (P02675 whole entry, looked up): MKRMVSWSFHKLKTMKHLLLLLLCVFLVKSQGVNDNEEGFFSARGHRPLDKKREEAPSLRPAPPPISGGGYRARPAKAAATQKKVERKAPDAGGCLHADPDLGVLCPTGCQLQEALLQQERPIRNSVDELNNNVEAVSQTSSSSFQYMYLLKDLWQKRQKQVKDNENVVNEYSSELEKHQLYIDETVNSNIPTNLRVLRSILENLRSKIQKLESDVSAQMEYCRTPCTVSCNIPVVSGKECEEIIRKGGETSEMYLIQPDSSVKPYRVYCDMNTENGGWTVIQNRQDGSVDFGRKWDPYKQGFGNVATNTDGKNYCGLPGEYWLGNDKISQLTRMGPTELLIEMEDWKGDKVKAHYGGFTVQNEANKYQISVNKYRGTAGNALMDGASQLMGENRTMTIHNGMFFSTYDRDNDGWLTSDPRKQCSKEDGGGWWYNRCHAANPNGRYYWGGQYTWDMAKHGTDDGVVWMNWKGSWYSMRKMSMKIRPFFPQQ

The target in the experiment is Fibrinogen beta chain (Homo sapiens) (UniProt P02675). Put plainly: small molecules displacing Tn7 from DD(E) complex – biochemical, fluorescence polarization, human fibrin, Tn7 probe, primary screen (AID 720508).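 Also: 0% = plate median of compound wells and 100% = 10 µM Aha-Tn7 peptide.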 The following applies: FP displacement of FITC-Tn7 peptide from fibrin DD(E); at 8.3 µM; active compounds read high; 0% = median of compound wells per plate. An outline of the steps:
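Measure: % inhibition scaled between sample-field median and high-control FP; Test system: human fibrin DD(E); Quantity: 2 µM final DD(E) protein; Doses: one dose, 8.3 µM nominal; Schedule: compound with protein 10 min, then 3 h after probe, room temperature; Detection: fluorescence polarization; Medium: Tris buffer with calcium and detergent, pH 7.8.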
Regarding `CCc1nn(-c2cc(Oc3cccc4ccccc34)nc(-c3ccccc3)n2)c(N)c1C#N`, the inhibition is 4.4%.

For `N#Cc1cccc(CSc2ncnc(N)n2)c1`, the inhibition was -4.53%.

With `Cc1cccc(NC(=O)c2ccc(S(=O)(=O)N(C)CC3CCCO3)cc2)c1C` (stereo not drawn), the inhibition was -10%.

`CN1c2ccc(C=O)c3c(C=O)ccc(c23)N(C)C1(C)C`: the inhibition was 16.9% (active).

In the case of `Cc1c(C(=O)O)nnn1-c1nonc1N`, the inhibition is 1.32%.

`COCc1cc(=O)n2[nH]c(C)c(-c3ccccc3)c2n1`: the inhibition is -2.38%.

With `O=C(CSc1nncn1-c1cccnc1)N1CCOCC1`, the inhibition is -3.73%.

Take `CC(C)C[C@H]1CNC(=S)N1C[C@H]1CCCN1C[C@H](Cc1ccc(O)cc1)N1C[C@H](Cc2ccc(O)cc2)N(CC2CCCCC2)C1=S`: the inhibition is -3.09%.

On to `Clc1ccc(CN2CCCCCC2)cc1Cl`, for which the inhibition is 1.42%.

Turning to `Brc1ccc(-c2nn[nH]n2)cc1`, the inhibition was -4.35%.

Turning to `Cc1ccc(CN2CCN(Cc3ccc(OCCO)cc3)CC2CCO)o1` (stereo not drawn), the inhibition is 7.01%.

Take `CC(C)[C@H](NC(=O)N1CCn2c1nc1ccccc12)C(=O)NCc1ccc2c(c1)OCO2`: the inhibition was 1.52%.

For the compound `CCC(C)N1CC(=O)N2Cc3[nH]c4ccccc4c3C[C@H]2C1=O` (stereo partly drawn), the inhibition was -0.72%.

With `COc1ccc(NC(=O)NNC(=O)COc2cc(C)c(Cl)c(C)c2)c(OC)c1`, the inhibition is -5.88%.

Turning to `Cc1nnc2n1N=C(c1ccc3c(c1)NC(=O)CO3)CS2`, the inhibition was 15.4% (active).

For the compound `CSCC[C@H](NC(=O)NCc1cccs1)C(=O)O`, the inhibition is 1.72%.

Consider `O=S(=O)(c1cccc(-c2nnc(SC(F)F)n2-c2ccccc2)c1)N1CCCCC1`, for which the inhibition is 3.4%.

Consider `Oc1ccc2ccc3cccc[n+]3c2c1`, for which the inhibition was 62.8% (active).

Turning to `O=C(COC(=O)CCOc1ccccc1)Nc1cc(S(=O)(=O)N2CCCCC2)ccc1Cl`, the inhibition is 3.01%.

Consider `COc1cc(OC)c(C(=S)N2CCCC2)cc1OC`, for which the inhibition was 2.99%.

Turning to `Cc1cc(Cl)ccc1C(=O)C1CCCN(C(=O)c2ccc3c(c2)OCO3)C1` (stereo not drawn), the inhibition is -13.3%.

As for `COc1cc(OC)cc(C(=O)NNC(=O)CNC(=O)c2ccc(Br)o2)c1`, the inhibition was 3.03%.

Take `Cc1cc(C(=O)OC(C)C(=O)NC2CCCCC2C)c(C)o1` (stereo not drawn): the inhibition was -2.98%.

On to `NC(=O)c1ccc(N2CCCC2)nc1`, for which the inhibition was 2.52%.

As to `COC(=O)[C@]12CCCCC=C1N(Cc1ccc(Cl)cc1Cl)C(=O)[C@H](CC(=O)NCc1cccc3ccccc13)C2`, the inhibition was -3.23%.

For `O=C1C(=O)N(CCCN2CCOCC2)C(c2ccc([N+](=O)[O-])cc2)/C1=C(\O)c1ccc2c(c1)OCCO2` (stereo not drawn), the inhibition was -0.14%.

Consider `CC(OC(=O)CN1C(=O)COc2ccccc21)C(=O)NCc1ccc(F)cc1` (stereo not drawn), for which the inhibition was -2.52%.

`C=CCn1c(SCC(=O)c2c(N)n(C)c(=O)n(C)c2=O)nc2sc(CC)cc2c1=O`: the inhibition was 3.02%.

Turning to `CC1(C)CC(=O)c2sc(N)nc2C1`, the inhibition is -0.75%.

Take `COc1ccc(N=C2C=CC(=O)O2)cc1`: the inhibition is -2.28%.

For `CCn1c(C)nc2c1C(=O)c1ccccc1C2=O`, the inhibition was -6.92%.

Take `COc1ccc(/C=C2\CCCC3C2=NN(C(=O)c2scnc2C)C3c2ccc(OC)cc2)cc1` (stereo not drawn): the inhibition is 2.65%.

Take `N#CCCN1CCN(S(=O)(=O)c2ccc(S(=O)(=O)N3CCCC3)cc2)CC1`: the inhibition was 3.06%.

Regarding `C=CCOc1ccc(/C=C/C(=O)OCC(=O)NC2CCCCCC2)cc1`, the inhibition is 0.53%.

For `COc1ccc(NC(=O)CN(C)C(=O)c2cccc(S(=O)(=O)N3CCN(c4ccccc4)CC3)c2)cc1`, the inhibition is -8.03%.

`OC(c1ccccc1)c1nc(-c2cnc3ccccc3c2)cs1` (stereo not drawn): the inhibition was 15.7% (active).

In the case of `CC1(C)C/C(=C(/C#N)C(N)=O)CCO1`, the inhibition is -4%.

In the case of `Cc1cccc(C)c1Nc1c(-c2ccccc2O)nc2ncccn12`, the inhibition is 2.35%.

Consider `COc1cccc2c1C(=O)c1c(O)c3c(c(O)c1C2=O)CC(O)(C(C)=NNC(=O)c1ccc(Cl)c(Cl)c1)CC3OC1CC(N)C(O)C(C)O1` (stereo not drawn), for which the inhibition is 27% (active).

Regarding `O=C(Nc1ccon1)c1sc2ccccc2c1Cl`, the inhibition was 15.2% (active).

With `COc1ccc(C(C(=O)NC2CCCCC2)N(C(=O)Cc2c[nH]c3ccccc23)c2ccccc2)cc1OC` (stereo not drawn), the inhibition was 2.39%.

For the compound `COC(=O)[C@]12CCCCC=C1N(Cc1ccco1)C(=O)[C@H](CC(=O)NCC1CCCCC1)C2`, the inhibition is 6.36%.

As to `O=C(COC(=O)c1cc([N+](=O)[O-])ccc1NCc1ccccc1)NC1CCCCC1`, the inhibition was -0.23%.

As to `O=C(Cn1cnc2c(nnn2Cc2ccc(F)cc2)c1=O)NCc1ccc2c(c1)OCO2`, the inhibition is -1.63%.

Take `CCO/N=C(/C)c1c(O)cc(-c2ccccc2)n(-c2ccccc2)c1=O`: the inhibition is 0.3%.

Consider `Cc1ccc(NC(=O)CN(C)C(=O)c2ccc(Cl)c(S(=O)(=O)NCc3ccco3)c2)cc1`, for which the inhibition is -3.83%.

For the compound `CCC(=O)N1CCN=C1SCc1ccc(F)cc1`, the inhibition is 1.78%.

Consider `O=C(COC(=O)CNS(=O)(=O)c1ccccc1)NC12CC3CC(CC(C3)C1)C2`, for which the inhibition is 2.98%.

Turning to `CSC1=NC2(C)CCCCC2C12C=CC(=O)C=C2` (stereo not drawn), the inhibition was 6.72%.

As to `CCNC(=O)c1cccc(NC(=O)C2CC(=O)N(CCc3ccccc3)C2)c1` (stereo not drawn), the inhibition was 8.78%.

In the case of `CN1CCc2ccccc2C1Cc1ccccc1NC(=O)c1sc2ccccc2c1Cl` (stereo not drawn), the inhibition is -2.71%.

Regarding `COc1ccc(N=Nc2c(-c3ccc(OC)cc3)[nH]oc2=O)cc1`, the inhibition was 25.7% (active).

For `COc1cccc(NC(=O)CN(C)CC(=O)c2c(N)n(Cc3ccccc3)c(=O)n(C)c2=O)c1`, the inhibition was -1.38%.

Regarding `CCN(CC)C(=O)CSC(Nc1cccc(F)c1)=C(C#N)C#N`, the inhibition was 2.96%.

Turning to `O=C(NCc1ccco1)C1CCCN1S(=O)(=O)c1ccccc1C(F)(F)F` (stereo not drawn), the inhibition is -1.12%.

Consider `C[C@H](CO)N1C[C@H](C)[C@@H](CN(C)S(=O)(=O)c2ccc(F)cc2)Oc2ccc(NC(=O)CCC(F)(F)F)cc2C1=O`, for which the inhibition is -0.61%.

For the compound `O=S(=O)(NCC1CCCO1)c1cnc(Cl)c(Cl)c1` (stereo not drawn), the inhibition is 0.79%.

Consider `O=C(COC(=O)/C=C/c1ccc(OC(F)F)cc1)NC1CCCCC1`, for which the inhibition was 13.9% (active).

Usually inhibition stands for the drop in the measured response relative to a control, in per cent.
